The test system of one series is murine primary neurons. It counts as cell-based, mouse. Particulars: all concentrations tested (1, 5 & 10 μM), 60 min, 37 °C, live-cell confocal microscopy. A digest of the protocol: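 Mature murine primary neurons were incubated for 60 min in neurobasal medium with TAMRA-labelled peptide at 1, 5 or 10 μM, washed, and imaged live by confocal microscopy in an incubation chamber. The read-out was average fluorescence intensity per cell. Neurons showing homogeneous cytoplasmic plus nucleolar fluorescence were scored as transduced. Data are mean ± standard deviation, with equal n per group.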

The test system of series [1] is acute ischaemic stroke patients. The conditions noted are these: ESCAPE-NA1, acute ischaemic stroke; cited from earlier work.
For series [2] the following is noted: particularly upon co-treatment with Alteplase; cited from earlier work.

Results on 3 compounds are retold here after paper PMC11523056 (RSC Advances, 2024).

Ends that are not written are not given here. Peptide text beside a SMILES is read from it.

Take `CC[C@H](C)[C@H](NC(=O)[C@H](CO)NC(=O)[C@H](CO)NC(=O)[C@H](CC(C)C)NC(=O)[C@H](CCCCN)NC(=O)c1ccc2c(c1)C(=O)OC21c2ccc(N(C)C)cc2Oc2cc(N(C)C)ccc21)C(=O)N[C@@H](CCC(=O)O)C(=O)N[C@@H](CO)C(=O)N[C@@H](CC(=O)O)C(=O)N[C@H](C(=O)O)C(C)C` [TAMRA-NR2B9c] (HELM PEPTIDE1{[CN(C)c1ccc2c(c1)Oc1cc(N(C)C)ccc1C21OC(=O)c2cc(C(=O)[*:2])ccc21].K.L.S.S.I.E.S.D.V}$$$$V2.0): the “uptake by mean fluorescence intensity per cell (comparison in words)” value in the series on murine primary neurons is “much lower than for any other peptide construct tested”.
On to YGRKKRRQRRR [TAMRA-Tat], for which the “uptake by mean fluorescence intensity per cell (comparison in words)” value in the series on murine primary neurons is “dose response is minimal”.
Turning to “YGRKKRRQRRRKLSSIESDV [Tat-NR2B9c, nerinetide]”, the “safety in clinical trial” value in series [1] is “good safety profile”. The “degradation in human plasma (in words)” value in series [2] is given as “rapid degradation”.
